From ChEMBL document CHEMBL1139495, “Retro hydrazino-azapeptoids as peptidomimetics of proteasome inhibitors” (J Med Chem, 2005)
Where a SMILES comes first, the peptide text is derived from it. [ ]: non-standard residue; d: D form. Nle = CCCC[C@H](N)C(=O)O

How the values were obtained:
[1] = system: Proteasome; assay: Inhibitory concentration against 20S proteasome chymotrypsin-like activity; format: subcellular
[2] = system: Mel-A (Mus musculus); assay: Inhibitory concentration of the compound was determined against melanocyte Mel-A cells
[3] = system: B16; assay: Inhibitory concentration of the compound was determined against melanoma B16 cells; format: functional, cell-based; conditions: Mus musculus
Summary of the method: (§1)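 MTT read-out on cultured cells (murine leukemia L1210, melanoma B16, normal melanocyte Mel-A), scoring growth inhibition as either a cytostatic or a cytotoxic effect.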

[4] = system: L1210; assay: Inhibitory concentration of the compound was determined against L1210 cells; format: functional, cell-based; conditions: Mus musculus; summary of the method: as §1
[5] = target: Cathepsin B (Homo sapiens, UniProt P07858); assay: (§2) Inhibitory concentration against Cathepsin B activity; format: functional
[6] = target: T1, Calpain-1 catalytic subunit (Homo sapiens, UniProt P07384); assay: Inhibitory concentration against Calpain I activity
T1 sequence (P07384 whole entry): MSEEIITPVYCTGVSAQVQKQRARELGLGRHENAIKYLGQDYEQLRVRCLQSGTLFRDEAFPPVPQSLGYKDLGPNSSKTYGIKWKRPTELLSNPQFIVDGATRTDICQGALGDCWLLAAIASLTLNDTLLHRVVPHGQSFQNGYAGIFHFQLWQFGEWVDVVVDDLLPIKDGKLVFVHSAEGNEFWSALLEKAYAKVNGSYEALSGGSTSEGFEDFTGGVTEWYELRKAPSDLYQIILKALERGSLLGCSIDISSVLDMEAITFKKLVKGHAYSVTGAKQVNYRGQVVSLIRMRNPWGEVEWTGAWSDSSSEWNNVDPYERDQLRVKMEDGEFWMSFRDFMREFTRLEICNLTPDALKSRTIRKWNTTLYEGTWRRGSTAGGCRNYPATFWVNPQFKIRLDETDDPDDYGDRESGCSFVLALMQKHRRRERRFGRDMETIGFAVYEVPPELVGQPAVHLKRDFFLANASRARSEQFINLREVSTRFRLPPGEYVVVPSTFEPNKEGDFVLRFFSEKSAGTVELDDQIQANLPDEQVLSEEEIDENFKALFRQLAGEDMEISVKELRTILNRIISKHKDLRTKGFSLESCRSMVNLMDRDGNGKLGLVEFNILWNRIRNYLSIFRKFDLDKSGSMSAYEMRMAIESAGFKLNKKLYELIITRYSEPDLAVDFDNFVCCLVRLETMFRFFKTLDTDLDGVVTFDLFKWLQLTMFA

[7] = as §2
[8] = Inhibitory concentration against peptidyl-glutamyl peptide hydrolase activity
[9] = system: Proteasome; assay: Inhibitory effect on 20S proteasome chymotrypsin-like activity; format: subcellular

IC50 [1] [mM]	IC50 [2] [µM]	IC50 [3] [µM]	IC50 [4] [µM]	IC50 [5] [mM]	IC50 [6] [µM]	IC50 [7] [µM]	IC50 [8] [µM]	IC50 [9] [µM]	SMILES
> 1	45.1	65.5	27.9						CC(C)CN(NC(=O)OCc1ccccc1)C(=O)CN(Cc1ccccc1)/N=C/c1ccccc1B(O)O
> 1	25.1	33.5	18.4						CC(C)CN(CC(=O)N(Cc1ccccc1)NC(=O)OCc1ccccc1)/N=C/c1ccccc1B(O)O
0.5	16.3	> 80	> 80						CC(C)CN(NC(=O)CN(Cc1ccccc1)/N=C/c1cccc(B(O)O)c1)c1cnccn1
> 1	19.9	20.5	16.9						CC(C)CN(CC(=O)N(Cc1ccccc1)NC(=O)OCc1ccccc1)/N=C/c1cccc(B(O)O)c1
> 1	3.3	1.3	6.5						CC(C)CN(CC(=O)N(CC(C)C)NC(=O)OCc1ccccc1)NC(=O)CBr
0.35	40.3	21.1	41.6						CC(C)CN(CC(=O)N(Cc1cccnc1)NC(=O)OCc1ccccc1)/N=C/c1cccc(B(O)O)c1
> 1	2.3	2.5	7.6						CC(C)CN(CC(=O)N(CC(C)C)NC(=O)OCc1ccccc1)NC(=O)CNNC(=O)CBr
0.053	18.4	20.4	16.2	> 1	> 1000				CC(C)CN(NC(=O)OCc1ccccc1)C(=O)CN(Cc1ccccc1)/N=C/c1cccc(B(O)O)c1
> 1		0.7	0.6						CC(C)CN(NC(=O)CN(Cc1ccccc1)NC(=O)CBr)C(=O)OCc1ccccc1
> 1	60.9	74.9	75						CC(C)CN(NC(=O)OCc1ccccc1)C(=O)CN(Cc1cccnc1)/N=C/c1cccc(B(O)O)c1
> 1	33.7	> 80	> 80						CC(C)CN(CC(=O)NN(Cc1ccccc1)c1cnccn1)/N=C/c1cccc(B(O)O)c1
> 1	1.8	1.4	1.3						CC(C)CN(NC(=O)OCc1ccccc1)C(=O)CN(Cc1ccccc1)NC(=O)CBr
> 1	39.3	32.6	14.7						CC(C)CN(NC(=O)OCc1ccccc1)C(=O)CN(Cc1ccccc1)/N=C/c1ccc(B(O)O)cc1
0.091		53.9	21.2						CC(C)CN(CC(=O)N(CC(C)C)NC(=O)OCc1ccccc1)/N=C/c1cccc(B(O)O)c1
> 1	4.5	2.2	5						CC(C)CN(CC(=O)N(CC(C)C)NCC(=O)OCc1ccccc1)NC(=O)CBr
> 1		> 80	30						CC(C)CN(NC(=O)OCc1ccccc1)C(=O)CN(Cc1ccccc1)NCc1cccc(Br)c1
> 1	14.8	11.4	24.1						CC(C)CN(CC(=O)NN(Cc1ccccc1)c1cnccn1)NC(=O)CBr
0.05	17.3	26.3	16.2	> 1	> 1000				CC(C)CN(CC(=O)N(CC(C)C)NC(=O)OCc1ccccc1)/N=C/c1ccccc1B(O)O
		14.5	3		1	12	45	15	CCCC[C@@H](C=O)NC(=O)[C@H](CC(C)C)NC(=O)[C@H](CC(C)C)NC(C)=O (Ac-Leu-Leu-[Nle]-aldehyde)
